Active and inactive are the calls of the source. The calls are words filed in the database; no cut-off is given here.
Columns and labels:
Salmonella typhimurium [1] = experiment: Mutagenicity in Salmonella typhimurium TA98/TA100 assessed as revertant colonies/plate in absence of rat liver S9 fraction at 10 ug/spot after 2 to 3 days by Ames test; assay type: toxicity; conditions: salmonella enterica subsp. enterica serovar typhimurium
In short: (§1)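 Mutagenicity was screened by the spot-based Ames test procedure, with compound applied at 10 μg/spot.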

Salmonella typhimurium [2] = experiment: Mutagenicity in Salmonella typhimurium TA98/TA100 assessed as revertant colonies/plate in presence of rat liver S9 fraction at 10 ug/spot after 2 to 3 days by Ames test; assay type: toxicity; conditions: salmonella enterica subsp. enterica serovar typhimurium; in short: as §1
Salmonella typhimurium [3] = experiment: Mutagenicity in Salmonella typhimurium TA1535/TA1538 assessed as revertant colonies/plate in presence of rat liver S9 fraction at 10 ug/spot after 2 to 3 days by Ames test; assay type: toxicity; conditions: salmonella enterica subsp. enterica serovar typhimurium; in short: as §1
Salmonella typhimurium [4] = experiment: Mutagenicity in Salmonella typhimurium TA1535/TA1538 assessed as revertant colonies/plate in absense of rat liver S9 fraction at 10 ug/spot after 2 to 3 days by Ames test; assay type: toxicity; conditions: salmonella enterica subsp. enterica serovar typhimurium; in short: as §1
Chlamydia trachomatis [5] = experiment: Antimicrobial activity against Chlamydia trachomatis serovar LGV-L2 454/Bu infected in human HeLa229 cells assessed as concentration required to reduce reinfection levels by >= 95% measured 44 to 48 hrs post infection by DAPI staining-based assay; assay type: functional
In short: (§2)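 HeLa cells were infected with C. trachomatis LGV-L2 and treated with compound. After 48 h the cells were lysed and the recovered bacteria used to infect fresh HeLa cells. Reinfection was quantified as new inclusion forming units versus cells infected with untreated bacteria. The concentration giving 95% reduction (Reinfect95) was determined from fixed concentrations of 2.5, 1.0, 0.5 and 0.25 μM.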

[6] = Cytotoxicity against human HeLa229 cells assessed as cell viability at 10 uM after 44 to 48 hrs by resazurin-based fluorometry relative to control; set-up: species or system HeLa 229; conditions: read-out: Activity
In short: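 HeLa host cell viability was measured with compound at 10 μM in a resazurin assay, run to exclude host toxicity as the cause of anti-infective activity.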

Escherichia coli = experiment: Growth inhibition of Escherichia coli CCUG 17620 at 10 ug/ml after 24 hrs by disk diffusion method
In short: (§3)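 Disk diffusion assay of vaginal flora species (S. aureus, E. coli, L. jensenii, S. agalactiae) and the fungus C. albicans, with compound tested at 10 μg/mL.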

Chlamydia trachomatis [7] = experiment: Antimicrobial activity against Chlamydia trachomatis serovar LGV-L2 454/Bu infected in human HeLa229 cells assessed as reduction in reinfection levels measured 44 to 48 hrs post infection by DAPI staining-based assay; assay type: functional, cell-based; conditions: HeLa 229; in short: as §2
Streptococcus agalactiae = experiment: Growth inhibition of Streptococcus agalactiae CCUG 4208 at 10 ug/ml after 24 hrs by disk diffusion method; in short: as §3
Staphylococcus aureus = experiment: Growth inhibition of Staphylococcus aureus CCUG 1800 at 10 ug/ml after 24 hrs by disk diffusion method; in short: as §3
Candida albicans = experiment: Growth inhibition of Candida albicans at 10 ug/ml after 24 hrs by disk diffusion method; in short: as §3
Lactobacillus jensenii = experiment: Growth inhibition of Lactobacillus jensenii CCUG 33572 at 10 ug/ml after 24 hrs by disk diffusion method; in short: as §3
Chlamydia trachomatis [8] = experiment: Antimicrobial activity against Chlamydia trachomatis serovar LGV-L2 454/Bu infected in human HeLa229 cells at 1 uM compound treated during 48 hrs of infection by DAPI staining-based assay; assay type: functional, cell-based
In short: (§4)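 Time-of-addition format of the LGV-L2 HeLa infection/reinfection assay. Compound was present during the first 24 h, the second 24 h, or throughout the 48 h infection. Infectivity was then scored against untreated controls.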

Chlamydia trachomatis [9] = experiment: Antimicrobial activity against Chlamydia trachomatis serovar D UW-3 infected in human HeLa229 cells assessed as reduction in reinfection levels measured 44 to 48 hrs post infection by DAPI staining-based assay; assay type: functional, cell-based; conditions: serovar D UW-3, HeLa 229
Chlamydia trachomatis [10] = experiment: Antimicrobial activity against Chlamydia trachomatis serovar LGV-L2 454/Bu infected in human HeLa229 cells at 1 uM compound treated during first 24 hrs of infection by DAPI staining-based assay; assay type: functional, cell-based; in short: as §4
Chlamydia trachomatis [11] = experiment: Antimicrobial activity against Chlamydia trachomatis serovar LGV-L2 454/Bu expressing mCherry infected in human HeLa cells assessed as reduction in accumulation of BODIPY 22 in bacterial inclusions at 0.5 uM incubated for 48 hrs by BODIPY 22-based confocal microscopy

For `Nc1c(Cc2cccc3ccccc23)c(C2CC2)c2n(c1=O)C(C(=O)Nc1ccccc1)CS2` (configuration not stated), the Activity (Salmonella typhimurium [1]) was “Non-Toxic”, the Activity (Salmonella typhimurium [2]) was “Non-Toxic” and the Activity (Salmonella typhimurium [3]) was “Non-Toxic”. For the same compound, the Activity (Salmonella typhimurium [4]) was “Non-Toxic”.
`O=c1cc(Cc2cccc3ccccc23)c(C2CC2)c2n1C(c1nnc(-c3ccccc3)o1)CS2` (configuration not stated) gave an Activity (Chlamydia trachomatis [5]) of 1 µM and a viability at 10 µM [6] of 103%.
In the case of `O=C(NS(=O)(=O)c1ccccc1)C1CSc2c(C3CC3)c(Cc3cccc4ccccc34)cc(=O)n21` (configuration not stated), the Activity (Chlamydia trachomatis [5]) is reported as >2.5 µM and the viability at 10 µM [6] is reported as 105%.
With `O=c1cc(Cc2cccc3ccccc23)c(C2CC2)c2n1C(c1nc(-c3ccccc3)n[nH]1)CS2` (configuration not stated) the Activity (Chlamydia trachomatis [5]) was 0.5 µM and the viability at 10 µM [6] was 98%.
In the case of `O=c1cc(Cc2cccc3ccccc23)c(C2CC2)c2n1C(n1cc(-c3ccccc3)nn1)CS2` (configuration not stated), the Activity (Chlamydia trachomatis [5]) is reported as 0.25 µM, the Activity (Salmonella typhimurium [1]) is reported as “Non-Toxic” and the viability at 10 µM [6] is reported as 96%. The “growth inhibition (GI)” value (Escherichia coli) was “Non-Toxic”, the EC50 (Chlamydia trachomatis [7]) was 18 nM and the “growth inhibition (GI)” value (Streptococcus agalactiae) was “Non-Toxic”. For the same compound, the “growth inhibition (GI)” value (Staphylococcus aureus) was “Non-Toxic”, the “growth inhibition (GI)” value (Candida albicans) was “Non-Toxic” and the “growth inhibition (GI)” value (Lactobacillus jensenii) was “Non-Toxic”. The Activity (Chlamydia trachomatis [8]) was “Active”, the EC50 (Chlamydia trachomatis [9]) was 37 nM and the Activity (Salmonella typhimurium [2]) was “Non-Toxic”. The Activity (Salmonella typhimurium [3]) was “Non-Toxic”, the Activity (Chlamydia trachomatis [10]) was “inactive” and the Activity (Chlamydia trachomatis [11]) was “Active”. The Activity (Salmonella typhimurium [4]) was “Non-Toxic”.
In the case of `Nc1c(Cc2cccc3ccccc23)c(C2CC2)c2n(c1=O)C(n1cc(-c3ccccc3)nn1)CS2` (configuration not stated), the Activity (Chlamydia trachomatis [5]) is reported as 0.25 µM, the Activity (Salmonella typhimurium [1]) is reported as “Non-Toxic” and the viability at 10 µM [6] is reported as 105%. The “growth inhibition (GI)” value (Escherichia coli) was “Non-Toxic”, the EC50 (Chlamydia trachomatis [7]) was 13 nM and the “growth inhibition (GI)” value (Streptococcus agalactiae) was “Non-Toxic”. The “growth inhibition (GI)” value (Staphylococcus aureus) was “Non-Toxic”, the “growth inhibition (GI)” value (Candida albicans) was “Non-Toxic” and the “growth inhibition (GI)” value (Lactobacillus jensenii) was “Non-Toxic”. For the same compound, the Activity (Chlamydia trachomatis [8]) was “Active”, the EC50 (Chlamydia trachomatis [9]) was 35 nM and the Activity (Salmonella typhimurium [2]) was “Non-Toxic”. For the same compound, the Activity (Salmonella typhimurium [3]) was “Non-Toxic”, the Activity (Chlamydia trachomatis [10]) was “inactive” and the Activity (Chlamydia trachomatis [11]) was “Active”. The Activity (Salmonella typhimurium [4]) was “Non-Toxic”.
In the case of `CC(C)(C)OC(=O)NC1CSc2c(C3CC3)c(Cc3cccc4ccccc34)cc(=O)n21` (configuration not stated), the Activity (Chlamydia trachomatis [5]) is reported as >2.5 µM and the viability at 10 µM [6] is reported as 105%.
`Cc1cccc(-c2n[nH]c(C3CSc4c(C5CC5)c(Cc5cccc6ccccc56)cc(=O)n43)n2)c1` (configuration not stated) gave an Activity (Chlamydia trachomatis [5]) of 0.5 µM and a viability at 10 µM [6] of 95%.
With `O=c1cc(Cc2cccc3ccccc23)c(C2CC2)c2n1C(c1nc(-c3ccccc3)no1)CS2` (configuration not stated) the Activity (Chlamydia trachomatis [5]) was >2.5 µM and the viability at 10 µM [6] was 99%.
Work on `O=c1cc(Cc2cccc3ccccc23)c(C2CC2)c2n1C(c1nc(-c3ccccc3)c[nH]1)CS2` (configuration not stated) yielded an Activity (Chlamydia trachomatis [5]) of 2.5 µM and a viability at 10 µM [6] of 106%.
With `O=c1cc(Cc2cccc3ccccc23)c(C2CC2)c2n1C(NS(=O)(=O)c1ccccc1)CS2` (configuration not stated) the Activity (Chlamydia trachomatis [5]) was >2.5 µM and the viability at 10 µM [6] was 114%.
`O=c1cc(Cc2cccc3ccccc23)c(C2CC2)c2n1C(c1nc(-c3ccccc3)co1)CS2` (configuration not stated) gave an Activity (Chlamydia trachomatis [5]) of 2.5 µM and a viability at 10 µM [6] of 83%.
In the case of `Nc1c(Cc2cccc3ccccc23)c(C2CC2)c2n(c1=O)C(c1nc(-c3ccccc3)n[nH]1)CS2` (configuration not stated), the Activity (Chlamydia trachomatis [5]) is reported as 0.25 µM and the viability at 10 µM [6] is reported as 100%.
In the case of `O=C(NC1CSc2c(C3CC3)c(Cc3cccc4ccccc34)cc(=O)n21)c1ccccc1` (configuration not stated), the Activity (Chlamydia trachomatis [5]) is reported as 2.5 µM and the viability at 10 µM [6] is reported as 114%.
For `O=C(CNC(=O)C1CSc2c(C3CC3)c(Cc3cccc4ccccc34)cc(=O)n21)c1ccccc1` (configuration not stated), the Activity (Chlamydia trachomatis [5]) was 2.5 µM and the viability at 10 µM [6] was 107%.
For `O=c1cc(Cc2cccc3ccccc23)c(C2CC2)c2n1C(c1ncc(-c3ccccc3)s1)CS2` (configuration not stated), the Activity (Chlamydia trachomatis [5]) was >2.5 µM and the viability at 10 µM [6] was 97%.
